Experimental findings from ChEMBL document CHEMBL4014308, “Amphiphilic Tobramycin-Lysine Conjugates Sensitize Multidrug Resistant Gram-Negative Bacteria to Rifampicin and Minocycline” (J Med Chem, 2017) are described below.

Molecules are shown by their SMILES. Calls of active or inactive are those of the source.

Usually mortality stands for the percentage killed. As a reminder, the MIC is the smallest concentration in the dilution series that meets the test's criterion for growth inhibition.

Common to all, as to assay type: functional
Assay [1] has as its system Pseudomonas aeruginosa. Nature of the assay: Antibacterial activity against multidrug/extremely drug-resistant/colistin-susceptible Pseudomonas aeruginosa isolate P262-101856 infected in Galleria mellonella assessed as mortality at 75 mg/kg after 24 hrs relative to control. The following applies: isolate P262-101856, 24 h. A digest of the protocol: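 Galleria mellonella larvae (about 250 mg, used within 7 days; 15 per group) were injected with 10 µL of XDR P. aeruginosa P262 at 1.0×10^3 CFU/mL. At 2 h they received a single 10 µL injection: monotherapy at 75 mg/kg, or combinations at 12.5+12.5 to 75+75 mg/kg. PBS vehicle served as control. Survival was scored over 24 h at 37 °C.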

Assay [2] relates to Pseudomonas aeruginosa. Nature of the assay: Bactericidal activity against Pseudomonas aeruginosa PAO1 at 4 times antibacterial MIC after 10 mins. Put shortly: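 Time-kill with P. aeruginosa PAO1. A 0.5 McFarland suspension was diluted 1:50 in LB broth and exposed to agent in PBS (pH 7.2) at 1/2×, 1×, 2× or 4× MIC at 37 °C for 6 h. Samples at 0, 10, 30, 60, 90, 120, 240 and 360 min were serially diluted in PBS, plated on LB agar, and colonies counted after 20 h at 37 °C.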

Assay [3] has as its system Acinetobacter baumannii. Nature of the assay: Antibacterial activity against Acinetobacter baumannii isolate CAN-ICU 63169 after 18 hrs by microtiter dilution assay. The settings on record: isolate CAN-ICU 63169, 18 h. Put shortly:
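Broth microdilution per CLSI. Overnight culture adjusted to 0.5 McFarland in saline, diluted 1:50 in Mueller-Hinton broth, and added to an equal volume of 2-fold serial compound dilutions in MHB. Incubated 18 h at 37 °C. MIC taken as the lowest concentration with no visible growth.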

Assay [4] deals with Pseudomonas aeruginosa. Nature of the assay: Synergistic antibacterial activity against Pseudomonas aeruginosa PAO1 after 18 hrs in presence of rifampicin by checkerboard assay. The settings on record: PAO1, 18 h. Put shortly:
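Checkerboard in MHB: antibiotic diluted along one axis and adjuvant along the other (10 × 7 matrix). Inoculum was a 1:50 dilution in MHB of a 0.5 McFarland saline suspension; incubated 18 h at 37 °C. Each FIC = concentration in the no-growth well divided by the MIC alone; FIC index = sum of both FICs. ≤0.5 synergy, 0.5–4 no interaction, ≥4 antagonism.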

The test system of assay [5] is Escherichia coli. The assay can be described thus: Antibacterial activity against gentamicin/tobramycin/ciprofloxacin-resistant Escherichia coli isolate CANWARD-2011 97615 harboring AAC3-2A after 18 hrs by microtiter dilution assay. The following applies: isolate CANWARD-2011 97615, 18 h. A digest of the protocol:
(§1)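 Broth microdilution following CLSI guidelines. An overnight culture was adjusted to 0.5 McFarland in saline, then diluted 1:50 in Mueller-Hinton broth. This inoculum was added in equal volume to 2-fold serial dilutions of agent in MHB and incubated 18 h at 37 °C. MIC was the lowest concentration with no visible growth.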

For assay [6], the system named is Acinetobacter baumannii. The assay can be described thus: Potentiation of minocycline-induced antibacterial activity against multidrug-resistant Acinetobacter baumannii AB030 at 4 ug/ml after 18 hrs by checkerboard assay. Put shortly:
(§2)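 Checkerboard in Mueller-Hinton broth: antibiotic serially diluted along one axis and adjuvant along the other (10 × 7 matrix). Inoculum from a 0.5 McFarland saline suspension diluted 1:50 in MHB; 18 h at 37 °C, then plate read. MIC is the lowest concentration with no growth. FIC of each agent is its concentration in a no-growth well divided by its MIC alone; FIC index is the sum of both. FIC index ≤0.5 counts as synergy.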

In assay [7] the test system is Pseudomonas aeruginosa. Nature of the assay: Potentiation of minocycline-induced antibacterial activity against multidrug/extremely drug-resistant/colistin-susceptible Pseudomonas aeruginosa isolate 100036 assessed as fold reduction in minocycline MIC at 4 ug/ml after 18 hrs by checkerboard assay relative to control. A digest of the protocol:
(§3)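 Checkerboard in Mueller-Hinton broth, 10 × 7 matrix, with the adjuvant held at 4 µg/mL. Inoculum from a 0.5 McFarland suspension diluted 1:50; 18 h at 37 °C. Antibiotic MIC (lowest concentration with no growth) with adjuvant is compared with the antibiotic MIC alone, giving a fold reduction.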

Assay [8] relates to Pseudomonas aeruginosa. Nature of the assay: Potentiation of rifampicin-induced antibacterial activity against multidrug/extremely drug-resistant/colistin-susceptible Pseudomonas aeruginosa isolate P264-104354 assessed as fold reduction in rifampicin MIC at 4 ug/ml after 18 hrs by checkerboard assay relative to control. Put shortly: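 Checkerboard broth microdilution in MHB: antibiotic serially diluted along one axis, adjuvant along the other (10 × 7 matrix). Inoculum from 0.5 McFarland saline suspension diluted 1:50 in MHB; 18 h at 37 °C. MIC taken as lowest concentration with no growth. FIC per agent = combination MIC/MIC alone; FIC index = sum (≤0.5 synergy).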

For assay [9], the system named is Escherichia coli. The assay can be described thus: Antibacterial activity against amikacin-resistant Escherichia coli isolate CAN-ICU 63074 after 18 hrs by microtiter dilution assay. The following applies: isolate CAN-ICU 63074, 18 h. Put shortly: as §1
Assay [10] concerns Pseudomonas aeruginosa. Nature of the assay: Potentiation of minocycline-induced antibacterial activity against multidrug/extremely drug-resistant/colistin-susceptible Pseudomonas aeruginosa isolate 101885 assessed as fold reduction in minocycline MIC at 4 ug/ml after 18 hrs by checkerboard assay relative to control. A digest of the protocol: as §3
Assay [11] relates to Acinetobacter baumannii. The assay can be described thus: Synergistic antibacterial activity against multidrug-resistant Acinetobacter baumannii AB027 after 18 hrs in presence of rifampicin by checkerboard assay. The following applies: AB027, 18 h. Put shortly: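 Checkerboard in MHB with a 10 × 7 matrix: antibiotic serially diluted along one axis, adjuvant along the other. Inoculum was a 1:50 dilution of a 0.5 McFarland suspension, incubated 18 h at 37 °C and read on a plate reader. Each FIC is the concentration in a no-growth well divided by the MIC alone; FIC index is their sum, with ≤0.5 taken as synergy.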

In a further assay the test system is Enterobacter cloacae. Nature of the assay: Potentiation of minocycline-induced antibacterial activity against multidrug-resistant Enterobacter cloacae 117029 at 4 ug/ml after 18 hrs by checkerboard assay. Put shortly: as §2
Assay [12] concerns Acinetobacter baumannii. Nature of the assay: Potentiation of rifampicin-induced antibacterial activity against multidrug-resistant Acinetobacter baumannii AB031 at 4 ug/ml after 18 hrs by checkerboard assay. Put shortly:
as §2

A further assay has as its system Staphylococcus aureus. The assay can be described thus: Antibacterial activity against Staphylococcus aureus ATCC 29213 after 18 hrs by microtiter dilution assay. The following applies: ATCC 29213, 18 h. Put shortly: as §1
The test system of assay [13] is Pseudomonas aeruginosa. Nature of the assay: Potentiation of minocycline-induced antibacterial activity against multidrug/extremely drug-resistant/colistin-resistant Pseudomonas aeruginosa isolate 101243 at 4 ug/ml after 18 hrs by checkerboard assay. A digest of the protocol: as §2
Assay [14] has as its system Pseudomonas aeruginosa. The assay can be described thus: Potentiation of minocycline-induced antibacterial activity against multidrug/extremely drug-resistant/colistin-susceptible Pseudomonas aeruginosa isolate P259-96918 at 4 ug/ml after 18 hrs by checkerboard assay. A digest of the protocol:
as §2

Assay [15] has as its system Pseudomonas aeruginosa. Nature of the assay: Potentiation of minocycline-induced antibacterial activity against Pseudomonas aeruginosa PAO1 after 25 serial passages at 0.125 times MIC by microtiter dilution assay. Put shortly: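 Sequential passaging of wild-type PAO1 with single drugs or drug combinations. MIC was tested in MHB for 18 h. Cells from the well at half the MIC were adjusted to 0.5 McFarland in saline, diluted 1:50 in fresh MHB and used for the next MIC test. This was repeated for 25 passages, and the fold change in MIC was plotted against passage number.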

Assay [16] has as its system Pseudomonas aeruginosa. Nature of the assay: Potentiation of moxifloxacin-induced antibacterial activity against Pseudomonas aeruginosa PAO1 at 4 ug/ml after 18 hrs by checkerboard assay. A digest of the protocol:
as §2

In assay [17] the test system is Pseudomonas aeruginosa. The assay can be described thus: Potentiation of minocycline-induced antibacterial activity against Pseudomonas aeruginosa PAO200 harboring MexAB-oprM deletion mutant after 18 hrs by checkerboard assay. A digest of the protocol: as §2

On to `Cl.Cl.Cl.Cl.Cl.Cl.Cl.NCCCC[C@H](N)C(=O)N(CCCCCCCCCCCCO[C@@H]1[C@@H](O[C@H]2O[C@H](CO)[C@@H](O)[C@H](N)[C@H]2O)[C@H](N)C[C@H](N)[C@H]1O[C@H]1O[C@H](CN)[C@@H](O)C[C@H]1N)Cc1c2ccccc2c(Cl)c2ccccc12`, for which the mortality at 75 mg/kg in the assay with Pseudomonas aeruginosa [1] was 100%. The result in the assay with Pseudomonas aeruginosa [2] and in the assay with Pseudomonas aeruginosa [15] was Active. Besides, the minimum inhibitory concentration (MIC) against Acinetobacter baumannii [3] was determined as 128 µg/mL; with Pseudomonas aeruginosa [4], 1 µg/mL; in the assay on Escherichia coli [5], 32 µg/mL; in the assay with Escherichia coli [9] it was 16 µg/mL; in the assay with Acinetobacter baumannii [11], 8 µg/mL; in the assay on Staphylococcus aureus, 8 µg/mL. For the same compound, the “fractional inhibitory concentration index (FICI)” value in the assay on Acinetobacter baumannii [6] was 0.375; in the assay on Enterobacter cloacae, 0.062; in the assay on Acinetobacter baumannii [12], 0.09; in the assay on Pseudomonas aeruginosa [13] it was 0.281; in the assay with Pseudomonas aeruginosa [14], 0.047; in the assay on Pseudomonas aeruginosa [16] it was 0.313. Besides, in the assay with Pseudomonas aeruginosa [17], the “fractional inhibitory concentration index (FICI)” value is on record as 0.531. For the same compound, the “fold change (FC)” value with Pseudomonas aeruginosa [7] amounted to 32; with Pseudomonas aeruginosa [8], 64; in the assay on Pseudomonas aeruginosa [10] it was 16.
